Among the data in ChEMBL document CHEMBL4411328, “Synthesis and Structural/Functional Characterization of Selective M14 Metallocarboxypeptidase Inhibitors Based on Phosphinic Pseudopeptide Scaffold: Implications on the Design of Specific Optical Probes” (J Med Chem, 2019) are Activity, Ki and inhibition values, retold here.

One may read the Ki as a dissociation constant, usually derived from enzyme kinetics or from competition with a known ligand. A high value points to weaker binding.

Activity calls are given as the source filed them. No cut-off for these calls is given here.

Data set [1] deals with HEK-293T. Nature of the data set: Cytotoxicity against HEK293T cells assessed as reduction in cell viability at 1 to 5 uM after 24 hrs by XTT assay. The data set is classed as cell-based. The conditions noted are these: human. In a few lines:
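Cells were exposed to compound at 1 and 5 µM for 24h in culture, and viability was then read by the XTT assay.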
For orientation: Formazan colour is commonly taken as a measure of viable cells.

In data set [2] the target is Mast cell carboxypeptidase A (Rattus norvegicus, UniProt P21961). Nature of the data set: Inhibition of rat CPA3 using AAFP as substrate preincubated for 45 mins measured at 30 sec intervals for 15 mins by UV/vis-spectrophotometry. In a few lines:
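Enzyme, inhibitor and buffer preincubated 45 min at 37 °C, then substrate added. Read at 355 nm every 30 sec for 15 min as initial velocities, in triplicate.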

Data set [3] concerns the target Carboxypeptidase N catalytic chain (Homo sapiens) (UniProt P15169). Nature of the data set: Inhibition of human CPN at 1 nM to 1 mM using N-(3-[2-furyl]acryloyl)-alanyl-lysine-OH as substrate preincubated for 45 mins measured at 30 sec intervals for 15 mins by UV/vis-spectrophotometry. In a few lines: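 hCPN at 2.0x10-9 M with 2.0x10-4 M FAAK substrate in 20 mM Tris-HCl pH 7.5, 100 mM NaCl, followed at 330 nm. Enzyme and inhibitor preincubated 45 min at 37 °C before substrate. Initial velocities read every 30 sec over 15 min, triplicate.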

Data set [4] deals with Cytosolic carboxypeptidase 1 (Homo sapiens) (UniProt Q9UPW5). Nature of the data set: Inhibition of human CCP1 at 1 nM to mM using tubulin as substrate preincubated for 45 mins measured at 30 sec intervals for 15 mins by UV/vis-spectrophotometry. In a few lines: (§1)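 hCCP1 or hCCP6 at 1.0x10-6 g with tubulin (12.5x10-5 g) as substrate in 20 mM Tris-HCl pH 7.5, 100 mM NaCl. Enzyme, inhibitor and buffer preincubated 45 min at 37 °C before substrate addition; run in triplicate.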
Chain of Cytosolic carboxypeptidase 1 (Homo sapiens) (Q9UPW5 whole entry): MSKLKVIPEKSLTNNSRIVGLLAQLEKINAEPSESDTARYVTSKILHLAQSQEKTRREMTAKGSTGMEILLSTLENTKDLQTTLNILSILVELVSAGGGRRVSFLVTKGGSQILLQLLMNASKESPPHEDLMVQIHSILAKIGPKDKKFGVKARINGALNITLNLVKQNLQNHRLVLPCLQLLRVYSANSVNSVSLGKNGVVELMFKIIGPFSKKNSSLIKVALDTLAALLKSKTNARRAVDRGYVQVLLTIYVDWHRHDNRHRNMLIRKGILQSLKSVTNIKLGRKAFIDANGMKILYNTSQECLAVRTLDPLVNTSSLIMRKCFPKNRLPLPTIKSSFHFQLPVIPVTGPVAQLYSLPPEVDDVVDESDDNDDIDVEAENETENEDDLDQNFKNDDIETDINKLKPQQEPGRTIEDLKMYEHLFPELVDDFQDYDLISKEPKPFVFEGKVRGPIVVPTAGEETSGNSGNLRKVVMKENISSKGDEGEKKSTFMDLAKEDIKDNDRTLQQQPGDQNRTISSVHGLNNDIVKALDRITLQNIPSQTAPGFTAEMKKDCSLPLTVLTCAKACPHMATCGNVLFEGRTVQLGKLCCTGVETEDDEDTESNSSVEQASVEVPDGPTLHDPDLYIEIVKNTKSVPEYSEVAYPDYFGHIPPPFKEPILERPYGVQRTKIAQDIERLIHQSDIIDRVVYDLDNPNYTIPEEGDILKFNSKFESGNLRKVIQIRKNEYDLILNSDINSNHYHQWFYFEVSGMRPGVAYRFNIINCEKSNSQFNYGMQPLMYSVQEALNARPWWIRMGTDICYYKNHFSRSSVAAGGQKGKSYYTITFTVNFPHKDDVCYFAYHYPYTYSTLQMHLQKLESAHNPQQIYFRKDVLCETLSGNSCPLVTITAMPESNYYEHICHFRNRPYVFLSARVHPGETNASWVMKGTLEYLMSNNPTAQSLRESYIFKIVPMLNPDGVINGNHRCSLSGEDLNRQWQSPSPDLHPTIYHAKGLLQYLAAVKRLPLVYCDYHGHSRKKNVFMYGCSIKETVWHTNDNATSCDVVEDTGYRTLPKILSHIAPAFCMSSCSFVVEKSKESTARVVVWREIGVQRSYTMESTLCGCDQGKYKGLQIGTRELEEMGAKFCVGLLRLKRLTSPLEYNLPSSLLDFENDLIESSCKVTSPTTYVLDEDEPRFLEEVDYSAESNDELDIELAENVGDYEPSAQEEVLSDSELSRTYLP

In data set [5] the target is Cytosolic carboxypeptidase 6 (Homo sapiens) (UniProt Q5VU57). Nature of the data set: Inhibition of human CCP6 at 1 nM to 1 mM using tubulin as substrate preincubated for 45 mins measured at 30 sec intervals for 15 mins by UV/vis-spectrophotometry. A digest of the protocol:
as §1

For another data set, the target named is Stromelysin-2 (Homo sapiens, UniProt P09238). Kind of data set: Inhibition of human MMP10 using fluorogenic Mca-Pro-Leu-Gly-Leu-Dpa-Ala-Arg-NH2 peptide as substrate preincubated for 45 mins measured at 30 sec intervals for 15 mins by UV/vis-spectrophotometry. A digest of the protocol: (§2)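 MMPs at nanomolar level with fluorogenic Mca-Pro-Leu-Gly-Leu-Dpa-Ala-Arg-NH2 substrate in 50 mM Tris-HCl pH 6.8, 10 mM CaCl2. Enzyme, inhibitor and buffer preincubated 45 min at 37 °C, then substrate added; initial velocities from 30-sec reads over 15 min, in triplicate.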
Chain of Stromelysin-2 (P09238 whole entry): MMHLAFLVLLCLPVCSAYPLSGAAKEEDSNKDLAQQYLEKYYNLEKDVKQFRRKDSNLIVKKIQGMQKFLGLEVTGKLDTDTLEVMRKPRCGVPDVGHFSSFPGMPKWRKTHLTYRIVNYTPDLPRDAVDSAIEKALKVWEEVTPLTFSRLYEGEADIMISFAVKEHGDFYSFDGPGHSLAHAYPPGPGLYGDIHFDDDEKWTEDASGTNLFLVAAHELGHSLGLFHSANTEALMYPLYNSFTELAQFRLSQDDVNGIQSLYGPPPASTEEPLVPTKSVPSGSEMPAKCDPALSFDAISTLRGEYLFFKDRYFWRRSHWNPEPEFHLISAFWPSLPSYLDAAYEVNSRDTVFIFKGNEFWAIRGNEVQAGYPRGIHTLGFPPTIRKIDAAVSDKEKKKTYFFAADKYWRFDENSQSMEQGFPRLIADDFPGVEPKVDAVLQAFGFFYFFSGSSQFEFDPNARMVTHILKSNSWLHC

Data set [6] addresses Macrophage metalloelastase (Homo sapiens, UniProt P39900). Kind of data set: Inhibition of human MMP12 using fluorogenic Mca-Pro-Leu-Gly-Leu-Dpa-Ala-Arg-NH2 peptide as substrate preincubated for 45 mins measured at 30 sec intervals for 15 mins by UV/vis-spectrophotometry. In a few lines: as §2
The target in another data set is Collagenase 3 (Homo sapiens, UniProt P45452). Nature of the data set: Inhibition of human MMP13 using fluorogenic Mca-Pro-Leu-Gly-Leu-Dpa-Ala-Arg-NH2 peptide as substrate preincubated for 45 mins measured at 30 sec intervals for 15 mins by UV/vis-spectrophotometry. A digest of the protocol: as §2
Data set [7] concerns the target Neutrophil elastase (Homo sapiens) (UniProt P08246). Kind of data set: Inhibition of human neutrophil Elastase at 1 nM to 1 mM using succinyl-alanylalanyl-prolyl-valine-4-nitroanilide as substrate preincubated for 45 mins measured at 30 sec intervals for 15 mins by UV/vis-spectrophotometry. A digest of the protocol: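 hNElastase 2.0x10-7 M, Suc-AAPVPNA 1.0x10-3 M, in 100 mM Tris-HCl pH 8.0, monitored at 414 nm. Preincubated with inhibitor 45 min at 37 °C before substrate; initial velocities from 30-sec reads over 15 min, triplicate.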

Data set [8] concerns the target Prothrombin (Homo sapiens) (UniProt P00734). Kind of data set: Inhibition of human thrombin at 1 nM to 1 mM using benzoylphenyl-valyl-arginine 4-nitroanilide as substrate preincubated for 45 mins measured at 30 sec intervals for 15 mins by UV/vis-spectrophotometry. A digest of the protocol: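 hThrombin 2.0x10-8 M with 1.0x10-3 M BzFVRPNA in 100 mM Tris-HCl pH 8.0, followed at 414 nm. Enzyme and inhibitor preincubated 45 min at 37 °C; substrate then added; initial velocities every 30 sec for 15 min, in triplicate.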

The next data set concerns the target Papain (Carica papaya) (UniProt P00784). Nature of the data set: Inhibition of papaya papain at 1 nM to 1 mM using L-pyroglutamyl-Lphenylalanyl-L-leucine-p-nitroanilide peptide as substrate preincubated for 45 mins measured at 30 sec intervals for 15 mins by UV/vis-spectrophotometry. A digest of the protocol:
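Papain 4.5x10-8 M, PFLNA substrate 4.0x10-4 M, buffer 100 mM phosphate pH 6.5, 100 mM KCl, 0.1 mM EDTA, 3 mM DTT, 0.05% w/v Brij-35; read at 414 nm. 45 min preincubation at 37 °C with inhibitor; initial velocities, 30-sec reads for 15 min, triplicate.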

A further data set is filed under the species Bos taurus. Kind of data set: Inhibition of bovine trypsin at 1 nM to 1 mM using Nalpha-benzoyl-L-arginine 4-nitroanilide hydrochloride as substrate preincubated for 45 mins measured at 30 sec intervals for 15 mins by UV/vis-spectrophotometry.
The subject of the next data set is HeLa. Kind of data set: Cytotoxicity against human HeLa cells by fluorescence confocal microscopy. The data set is classed as cell-based.
Data set [9] relates to HEK-293T. Nature of the data set: Cytotoxicity against HEK293T cells by fluorescence confocal microscopy. The data set is classed as cell-based. Particulars: human.
Data set [10] has as its target Mast cell carboxypeptidase A (Homo sapiens) (UniProt P15088). Nature of the data set: Binding affinity to CPA3 expressing human HeLa cells assessed as compound co-localization with CPA3 at 1 to 5 uM treated for 6 hrs followed by cell wash and measured by DAPI-staining based fluorescence confocal microscopy. A digest of the protocol: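 HeLa cells with cytoplasmic hCPA3 expression were treated 6 h with the fluorescent probe at 1 or 5 µM, washed, then imaged by fluorescence confocal microscopy for internalization and co-localization with CPA3.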

Chain of Cytosolic carboxypeptidase 6 (Homo sapiens) (Q5VU57 whole entry): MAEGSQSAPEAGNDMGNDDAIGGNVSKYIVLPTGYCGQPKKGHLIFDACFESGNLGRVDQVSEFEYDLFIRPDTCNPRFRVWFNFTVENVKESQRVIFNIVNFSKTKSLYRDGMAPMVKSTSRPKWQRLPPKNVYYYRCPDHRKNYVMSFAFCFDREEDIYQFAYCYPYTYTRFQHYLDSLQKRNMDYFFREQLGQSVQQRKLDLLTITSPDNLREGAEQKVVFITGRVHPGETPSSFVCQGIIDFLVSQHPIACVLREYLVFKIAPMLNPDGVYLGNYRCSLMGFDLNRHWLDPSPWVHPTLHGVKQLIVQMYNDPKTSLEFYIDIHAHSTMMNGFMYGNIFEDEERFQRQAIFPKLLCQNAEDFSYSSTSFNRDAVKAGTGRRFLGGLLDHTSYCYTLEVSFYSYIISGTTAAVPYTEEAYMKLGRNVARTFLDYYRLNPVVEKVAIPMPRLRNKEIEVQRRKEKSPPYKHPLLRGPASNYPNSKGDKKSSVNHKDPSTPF
Chain of Neutrophil elastase (Homo sapiens) (P08246 whole entry): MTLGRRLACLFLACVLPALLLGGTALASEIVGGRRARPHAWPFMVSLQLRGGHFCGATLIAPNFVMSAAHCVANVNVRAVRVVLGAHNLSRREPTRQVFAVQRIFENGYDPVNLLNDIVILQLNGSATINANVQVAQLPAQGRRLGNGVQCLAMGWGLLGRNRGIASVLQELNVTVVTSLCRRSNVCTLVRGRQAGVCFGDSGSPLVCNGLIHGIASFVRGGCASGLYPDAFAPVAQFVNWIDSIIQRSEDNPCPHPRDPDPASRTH
Chain of Mast cell carboxypeptidase A (P21961 whole entry): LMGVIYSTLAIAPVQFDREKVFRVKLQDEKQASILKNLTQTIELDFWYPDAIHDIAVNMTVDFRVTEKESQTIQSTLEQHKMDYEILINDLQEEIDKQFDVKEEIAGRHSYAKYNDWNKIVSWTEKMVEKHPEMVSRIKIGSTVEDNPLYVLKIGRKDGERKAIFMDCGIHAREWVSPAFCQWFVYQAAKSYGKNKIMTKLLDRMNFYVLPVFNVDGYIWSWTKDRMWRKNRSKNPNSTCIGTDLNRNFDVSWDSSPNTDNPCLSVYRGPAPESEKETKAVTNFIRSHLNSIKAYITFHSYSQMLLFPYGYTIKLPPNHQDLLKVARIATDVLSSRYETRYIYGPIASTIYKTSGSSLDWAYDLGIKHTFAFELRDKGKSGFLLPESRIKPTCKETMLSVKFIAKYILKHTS
Chain of Carboxypeptidase N catalytic chain (Homo sapiens) (P15169 whole entry): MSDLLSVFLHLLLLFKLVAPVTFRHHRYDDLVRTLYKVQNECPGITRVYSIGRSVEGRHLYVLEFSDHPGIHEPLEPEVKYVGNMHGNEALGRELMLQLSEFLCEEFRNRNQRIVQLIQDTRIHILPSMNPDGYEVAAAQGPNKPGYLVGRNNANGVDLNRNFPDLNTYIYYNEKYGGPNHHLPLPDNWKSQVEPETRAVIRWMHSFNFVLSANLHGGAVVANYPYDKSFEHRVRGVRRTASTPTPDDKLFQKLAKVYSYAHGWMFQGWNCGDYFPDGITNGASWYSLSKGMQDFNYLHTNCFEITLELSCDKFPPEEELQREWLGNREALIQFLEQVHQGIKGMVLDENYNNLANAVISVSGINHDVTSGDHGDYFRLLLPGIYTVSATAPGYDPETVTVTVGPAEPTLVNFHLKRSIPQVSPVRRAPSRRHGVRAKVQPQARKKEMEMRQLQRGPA
Chain of Mast cell carboxypeptidase A (Homo sapiens) (P15088 whole entry): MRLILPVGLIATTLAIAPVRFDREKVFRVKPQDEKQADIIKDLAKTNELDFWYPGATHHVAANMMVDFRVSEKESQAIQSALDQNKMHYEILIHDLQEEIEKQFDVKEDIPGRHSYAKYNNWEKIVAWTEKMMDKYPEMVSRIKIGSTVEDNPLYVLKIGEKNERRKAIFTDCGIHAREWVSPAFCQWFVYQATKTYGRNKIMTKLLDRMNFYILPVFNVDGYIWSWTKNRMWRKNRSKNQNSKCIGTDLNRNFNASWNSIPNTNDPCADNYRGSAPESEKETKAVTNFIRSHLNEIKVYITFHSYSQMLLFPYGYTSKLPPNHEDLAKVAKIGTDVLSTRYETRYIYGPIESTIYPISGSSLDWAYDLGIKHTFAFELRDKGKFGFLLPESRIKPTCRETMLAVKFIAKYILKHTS
Chain of Macrophage metalloelastase (P39900 whole entry): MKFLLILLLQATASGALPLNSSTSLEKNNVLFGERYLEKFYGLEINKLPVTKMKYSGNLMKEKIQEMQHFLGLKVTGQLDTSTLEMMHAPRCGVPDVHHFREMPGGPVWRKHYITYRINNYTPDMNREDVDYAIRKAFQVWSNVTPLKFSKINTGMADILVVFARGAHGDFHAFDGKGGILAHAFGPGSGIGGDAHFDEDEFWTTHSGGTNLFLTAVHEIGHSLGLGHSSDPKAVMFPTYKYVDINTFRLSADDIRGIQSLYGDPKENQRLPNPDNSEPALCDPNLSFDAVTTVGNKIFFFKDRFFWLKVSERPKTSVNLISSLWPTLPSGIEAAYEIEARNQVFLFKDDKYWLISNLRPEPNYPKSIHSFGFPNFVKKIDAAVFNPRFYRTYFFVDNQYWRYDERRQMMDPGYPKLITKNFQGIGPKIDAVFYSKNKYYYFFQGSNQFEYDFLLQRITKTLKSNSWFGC
Chain of Papain (Carica papaya) (P00784 whole entry): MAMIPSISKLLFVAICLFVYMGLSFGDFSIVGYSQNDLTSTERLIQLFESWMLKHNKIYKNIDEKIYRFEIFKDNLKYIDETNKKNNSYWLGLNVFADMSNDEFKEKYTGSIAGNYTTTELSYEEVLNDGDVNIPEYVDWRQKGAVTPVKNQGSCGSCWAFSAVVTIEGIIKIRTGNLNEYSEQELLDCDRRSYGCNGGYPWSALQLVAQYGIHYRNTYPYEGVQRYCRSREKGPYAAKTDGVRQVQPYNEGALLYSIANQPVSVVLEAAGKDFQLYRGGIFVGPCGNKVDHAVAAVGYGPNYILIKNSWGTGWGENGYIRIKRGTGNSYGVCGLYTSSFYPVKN

For the molecule `CC(=O)N[C@@H](Cc1ccc(O)cc1)C(=O)N[C@@H](C)P(=O)(O)C[C@@H](CCc1ccccc1)C(=O)O`, the Activity entry in the data set on HEK-293T [1] is on record as “Non-Toxic”.
For `C[C@H](NC(=O)[C@H](Cc1ccc(O)cc1)NC(=O)COCCOCCNC(=O)CCOCCOCCOCCNC(=O)CCc1ccc(C(=C\C=C2\N(CCCCS(=O)(=O)O)c3ccc4c(S(=O)(=O)[O-])cc(S(=O)(=O)O)cc4c3C2(C)C)/C=C/C2=[N+](CCCCS(=O)(=O)O)c3ccc4c(S(=O)(=O)O)cc(S(=O)(=O)O)cc4c3C2(C)C)cc1)P(=O)(O)C[C@@H](CCc1ccccc1)C(=O)O`, the Ki in data set [2] came to 0.017 nM; on Stromelysin-2, 983 nM; in [6], 1340 nM; at Collagenase 3, 562 nM. The inhibition result (in data set [3]; in data set [4]; in [5]; in [7]; in [8]; at Papain (Carica papaya)) was “inactive” in each case. Besides, the inhibition result in the data set listed under Bos taurus was “inactive”. Also, the Activity entry in the data set with HeLa and in the data set with HEK-293T [9] was “Non-Toxic” each time. Besides, in [10], the outcome was Active.
